According to ChEMBL document CHEMBL1135242, “Tricyclic isoxazoles are novel inhibitors of the multidrug resistance protein (MRP1)” (Bioorg Med Chem Lett, 2002):

Experiments:
HeLa = assay: Competitive inhibition of [3H]LTC4 uptake by MRP1 expressing HeLa-T5 cell membranes; type: functional, Homo sapiens
[1] = Selectivity ratio of average EC50 values was calculated in HL60/ADR cell line and HL60/Vinc cell line; type: functional, HL-60
Outline: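 Resistance reversal in MRP1-overexpressing HL60/Adr and P-gp-overexpressing HL60/Vinc cells. Modulator EC50 is the concentration-dependent enhancement of the antiproliferative response to an IC20 concentration of doxorubicin. Cell number is read by alamarBlue reduction. Ratio is the average EC50 in HL60/Vinc divided by the average EC50 in HL60/Adr.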

[2] = biological target: MRP1 (ABCC1, Homo sapiens); assay: In vitro for its inhibitory activity against MRP1-transfected HeLa-T5 cell line in the presence of doxorubicin

EC50 (HeLa) [nM] | EC50 [2] [nM] | SMILES | Ratio [1]
4200 |  | COc1cc(N(C)C(=O)Cc2cccc(-n3c(=O)c4c(C)onc4c4c(Cl)cccc43)c2)cc(OC)c1OC | 4
1800 |  | COc1cc(NC(=O)Cc2cccc(-n3c(=O)c4c(C)onc4c4c(Cl)cccc43)c2)cc(OC)c1OC | 
1700 | 1300 | COc1cc(NC(=O)Cc2cccc(-n3c(=O)c4c(C)onc4c4c(Cl)cccc43)c2)cc(OC)c1O | 14
 | 1130 | COc1cc(C(=O)NCc2cccc(-n3c(=O)c4c(C)onc4c4c(Cl)cccc43)c2)cc(OC)c1OC | 

The remaining lines, values behind:

SMILES | EC50 (HeLa) [nM] | EC50 [2] [nM] | Ratio [1]
Cc1ccc(NC(=O)Cc2cccc(-n3c(=O)c4c(C)onc4c4c(Cl)cccc43)c2)cc1 |  | 3700 | 
Cc1onc2c1c(=O)n(-c1cccc(CC(=O)Nc3ccc(C#N)cc3)c1)c1cccc(Cl)c21 |  | 4900 | 
Cc1onc2c1c(=O)n(-c1cccc(CC(=O)Nc3ccc(C(F)(F)F)cc3)c1)c1cccc(Cl)c21 |  | > 10000 | 
Cc1onc2c1c(=O)n(-c1cccc(CC(=O)Nc3ccccc3)c1)c1cccc(Cl)c21 |  | 2300 | 
COc1cc(OCCc2cccc(-n3c(=O)c4c(C)onc4c4c(Cl)cccc43)c2)cc(OC)c1OC | 4400 |  | 14
